Hits are enriched below; roughly 1.6% of the tested compounds scored in any of these assays.
ARFGAP1 inh – rat ARFGAP1 inhibition. AID 651572. actives 0.26% (n = 360,000). Arfgap1-stimulated ARF1 GTP hydrolysis, GDP FP detection. inhibition, % at 16.5 µM;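 active = inhibition above a per-plate limit, mean inhibition of low control wells plus 3 SD, cut at about 25% in these data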
Target sequence (Q62848 1-136 limits assumed): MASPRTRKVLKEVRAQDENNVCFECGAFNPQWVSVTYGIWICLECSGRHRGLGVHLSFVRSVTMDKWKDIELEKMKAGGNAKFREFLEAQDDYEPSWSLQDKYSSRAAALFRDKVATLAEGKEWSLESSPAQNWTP
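Material: rat Arfgap1 GAP domain (His6, aa 1-136), purified enzyme. Also added: human ARF1(Δ1-17)-GTP substrate. Compound dosing: 16.5 µM single point, 1.26% DMSO. Timing: enzyme reaction 120 min at 25 °C after 20 min preincubation. Signal: GDP detection by fluorescence polarization. Read-out basis: percent inhibition of GAP-stimulated GDP formation, scaled between DMSO and no-Arfgap1 medians.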
Cardio protect – protects H9c2 cardiomyocytes from peroxide injury; protection from H2O2 cell death, % at 20 µM; AID 588492; actives 0.63% (n = 360,000); H2O2 injury protection, ATPLite, 2 h;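 active = compounds giving at least 50% protection of heart cells from peroxide-induced death in the single-dose screen, raw or plate-pattern-corrected value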
ASAP1 GAP inh – inhibitors of human ASAP1 ArfGAP activity; Q9ULH1; ASAP1-stimulated ARF1 GTP hydrolysis, GDP FP detection; inhibition, % at 16.5 µM; actives 0.19% (n = 360,000); in the data active = inhibition above about 25%
Target sequence (Q9ULH1 325-724 limits assumed): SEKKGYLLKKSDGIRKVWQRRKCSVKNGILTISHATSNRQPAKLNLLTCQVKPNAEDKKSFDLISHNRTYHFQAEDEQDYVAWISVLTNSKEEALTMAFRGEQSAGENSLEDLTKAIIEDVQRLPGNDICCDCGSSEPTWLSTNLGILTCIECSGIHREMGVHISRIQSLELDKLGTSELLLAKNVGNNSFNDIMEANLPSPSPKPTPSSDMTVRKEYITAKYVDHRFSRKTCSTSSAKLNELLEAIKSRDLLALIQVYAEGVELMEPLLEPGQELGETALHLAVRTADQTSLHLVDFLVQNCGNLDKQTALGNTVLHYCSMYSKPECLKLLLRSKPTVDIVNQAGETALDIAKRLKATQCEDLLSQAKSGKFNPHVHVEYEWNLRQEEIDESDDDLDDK
Neddylation inh – inhibitors of human cullin neddylation | AID 651699 | actives 0.58% (n = 360,000) | inhibition, % at 25 µM | TR-FRET cullin neddylation, biochemical | P61081+Q13564; in the data active = inhibition above about 36%
Of the large screens only hits and unclear results are named; the others gave an inactive call.

Cc1ncc(C(=O)O)c(C(=O)O)c1N	Neddylation inh 40.5
O=C(Nc1ccc2c(c1)C(=O)NC2=O)c1ccccc1	none (not shown: Neddylation inh)
Cc1ccccc1C(=O)NC1CCCCN(C)C1=O (stereo not drawn)	none (no result: Cardio protect, Neddylation inh)
O=C(Nc1cccc(NC(=O)c2ccc([N+](=O)[O-])o2)c1)c1ccco1	Cardio protect 57.1
Cc1nc(NC(=O)/C=C/c2ccco2)sc1C	none
c1coc(-c2nnc3sc(Cc4cccs4)nn23)c1	Cardio protect 65
COc1ccc(OCC(=O)N/N=C/c2cccc3cccnc23)cc1	Cardio protect 68.2
COc1cc2c(cc1OC)C(COc1ccc3c(C)cc(=O)oc3c1)N(C(=O)c1ccco1)CC2 (stereo not drawn)	Cardio protect 57.6
O=C(c1cc(-c2ccncc2)nc2ccccc12)N1CCCC(C(F)(F)F)C1 (stereo not drawn)	none
Cc1ccc(OCCOC(=O)CCc2nc3ccccc3c(=O)[nH]2)cc1	Cardio protect 55
COc1ccccc1NS(=O)(=O)c1cc(NC(=O)C(C)(C)C)ccc1N1CCOCC1	none
COc1ccc(C2CC(=O)C(c3ccc(Br)cc3)=CN2Cc2ccccc2)cc1 (stereo not drawn)	none (no result: Cardio protect, Neddylation inh)
CN(C)CCCNC(=O)c1cccc(-c2cnc3cccnn23)c1	none (not shown: Neddylation inh)
CN(C)C(=O)C1C2NC(=S)N(c3cccc(Cl)c3)C1(C)Oc1ccc(Cl)cc12 (stereo not drawn)	Cardio protect 56
CCOC(=O)N1CCC(n2c(SCC(=O)N3CCCC3)nc3ccccc3c2=O)CC1	none
O=C(CN1CC(c2ccccc2)CC1=O)N/N=C/c1cc(Br)ccc1O (stereo not drawn)	Cardio protect 57 (not shown: Neddylation inh)
COc1ccccc1-c1cccc2[nH]c3c(c12)CCN1C(=O)[C@H]2[C@H](C)ON(C)[C@H]2C[C@@H]31	none (no result: Cardio protect, Neddylation inh)
CC1(C)Oc2ccc3ccc(=O)oc3c2/C(=C/Nc2ccccn2)C1=O	Cardio protect 56
O=C1C(SCCO)=C(SCCO)C(=O)c2ccccc21	none
O=C(OCc1ccccc1)N1Cc2ccnnc2CC1c1ccccc1-c1ccc(C(F)(F)F)cc1 (stereo not drawn)	none (no result: Cardio protect, Neddylation inh)
C=CC(=O)Nc1cccc(Oc2ccnc3[nH]ccc23)c1	Neddylation inh 38.0 (no result: ARFGAP1 inh, ASAP1 GAP inh)
CCOC(=O)Cn1c(=NC(=O)c2cc(-c3cccs3)nc3ccccc23)sc2cc(S(N)(=O)=O)ccc21	Cardio protect 75
CCN1C(=O)/C(=C/c2nc3ccccc3c(=O)n2-c2ccccc2)c2ccccc21	Cardio protect 50.9
Cc1ccc(NCc2ccc(O)c3ncccc23)cc1C	Cardio protect 62.6
CCc1nnc(NC(=O)CSc2nnc(CNc3ccc(OC)cc3)n2CC)s1	none
COCCn1c(=NC(=O)c2nc3ccccc3s2)sc2cc(S(C)(=O)=O)ccc21	Cardio protect 58
C[C@@H]1COc2cc(N3CCCC3)ccc2S(=O)(=O)N1	none (no result: Cardio protect, Neddylation inh)
COc1ccc(C(=O)C(=O)N2CCN(S(=O)(=O)c3cccc4c(N(C)C)cccc34)CC2)cc1OC	none (no result: Cardio protect, Neddylation inh)
COc1cc2cc(CN(CCCN3CCOCC3)Cc3nnnn3Cc3ccccc3)c(=O)[nH]c2cc1OC	none (not shown: Neddylation inh)
Clc1ccccc1-c1nc(N/N=C/c2cccnc2)c2ccccc2n1	Cardio protect 78
COc1cc(/C=N/NC(=S)Nc2cccc(Cl)c2C)ccc1OCC(=O)N1CC(C)OC(C)C1 (stereo not drawn)	Cardio protect 55.2
O=C(Nc1ccc(F)cc1F)c1cc(-c2ccco2)nc2ccccc12	none
C/C=C(\C)C(=O)O[C@@H]([C@H](O)c1cc2ccc(=O)oc2cc1OC)C(C)(C)O	none (not shown: Neddylation inh)
O=C(/C=C/c1ccccc1)Nc1ccc2c(c1)C(=O)NC2=O	Neddylation inh 44
C[C@H](NC(=O)c1nc[nH]c1C(=O)NCC(=O)OCc1ccccc1)C(=O)OCc1ccccc1	Cardio protect 77
COc1ccc(/C=N/NC(=O)Cc2ccc(Cl)cc2)cc1OC	none
O=C(N[C@H](C(=O)N1CCC[C@H]1C(=O)NC1CCCC1)C1CCCCC1)c1cccs1	none (no result: Cardio protect, Neddylation inh)
Cc1cc(N=Cc2c(O)ccc3cc(Br)ccc23)no1	Cardio protect 65.8
O=C(CNC(=O)c1ccncc1)N/N=C/c1cc(Br)ccc1O	none
CN(C)Cc1c(C(=O)N/N=C/c2cccc3ccccc23)nnn1-c1nonc1N	none
Cc1ccnc(Nc2nc(-c3ccc(O)cc3)cs2)c1	none
O=C(N/N=C/c1cc(Cl)ccc1O)c1ccccc1Br	Cardio protect 77
CCCn1nc(C(=O)Nc2cc(OCC)c(N3CCOCC3)cc2OCC)c2ccccc2c1=O	Cardio protect 56
COC(=O)c1[nH]c2cccc(OC)c2c1NC(=O)CN1CCN(c2cccc(OC)c2)C(C)C1 (stereo not drawn)	Neddylation inh 48
O=C1NC(=O)c2c(Br)c(Br)c(Br)c(Br)c21	Cardio protect 59.4
Cc1ccc(C(=O)Nc2ccc3c(c2)C(=O)N(CC2CCCO2)C3=O)cc1 (stereo not drawn)	Neddylation inh 61
O=C(CCc1nc2ccccc2c(=O)[nH]1)N1CCN(S(=O)(=O)c2cccc(F)c2)CC1	Cardio protect 52
CC(=O)CC1c2cc(F)ccc2C=C(c2ccsc2)N1c1ccc(-c2ccc(C(N)=O)cc2)cc1 (stereo not drawn)	none (not shown: Cardio protect, Neddylation inh)
CCNC(=S)N(Cc1cccs1)Cc1cc2cc(OCC)ccc2[nH]c1=O	none
C[C@H](NC(=O)c1nc[nH]c1C(=O)NCC(=O)OCc1ccccc1)c1ccccc1	Cardio protect 84
O=C(NC1CCCCC1)N(CCN1CCCC1)Cc1cc2cc3c(cc2[nH]c1=O)OCCO3	none (no result: ARFGAP1 inh, ASAP1 GAP inh)
O=C(Cc1ccccc1F)Nc1cccc(S(=O)(=O)N2CCCCC2)c1	none
Cc1cccnc1Nc1nc(-c2ccc(O)c(O)c2)cs1	Cardio protect 65
O=C1N=c2ccccc2=C1c1sc(Nc2cccc(O)c2)nc1O	Cardio protect 54.3
COc1ccc(-c2cc(C(=O)Nc3cc(C)n(Cc4ccc(Cl)cc4)n3)no2)cc1OC	Neddylation inh 47 (no result: ARFGAP1 inh, ASAP1 GAP inh)
CC1(C(=O)NS(=O)(=O)c2ccc(F)cc2F)CCN1C(=O)c1ccc(C2CCCCC2)cc1 (stereo not drawn)	none
Cc1cccc(NC(c2ccc(O)cc2)c2ccc3ccc(C)nc3c2O)n1 (stereo not drawn)	Cardio protect 92
COC(=O)c1c(C)nc(C)c2c(=O)oc3ccccc3c12	none
O=S1(=O)CCSC[C@@H](CN2CCCC2)N1	none (no result: Cardio protect, Neddylation inh)
Cc1nn(-c2ccccc2)c2[nH]c(=O)cc(C(F)F)c12	none
NS(=O)(=O)c1ccc(CNC(=O)C2CCCCC2)cc1	none
O=C1NC[C@H](c2ccccc2)OC(=O)[C@@H](Cc2ccc(F)cc2)CC/C=C/C[C@@H]1CC(=O)N(CCO)Cc1ccccc1	none
CCCCNC(=O)c1cn(-c2ccc(OCC)cc2)c(=O)c2cc(OC)c(OC)cc12	Cardio protect 65
COc1ccc(C2=Nc3ccccc3N(C(=O)c3cc(Cl)cc(Cl)c3)C2C(=O)NCc2ccccc2)cc1 (stereo not drawn)	none (no result: Cardio protect)
COC(=O)C1=C(C)N(Cc2cccc(C(F)(F)F)c2)C(=NCc2cc(OC)c(OC)c(OC)c2)NC1c1cccc(Cl)c1 (stereo not drawn)	none (no result: Cardio protect, Neddylation inh)

Compound activity: PubChem, several laboratories
